Source: ChEMBL document CHEMBL1152452, “Modifications incorporated in CpG motifs of oligodeoxynucleotides lead to antagonist activity of toll-like receptors 7 and 9” (2009)
Activity calls are given as the source filed them. The rule behind the calls is not given here.

Key:
[1] = molecular target: T1, Toll-like receptor 9 (Mus musculus) (UniProt Q9EQU3); assay: Activation of mouse TLR9 expressed in HEK293 cells assessed as NF-kappaB level at 0.1 ug/mL after 18 hrs by reporter gene assay; format: cell-based
T1 sequence (whole entry): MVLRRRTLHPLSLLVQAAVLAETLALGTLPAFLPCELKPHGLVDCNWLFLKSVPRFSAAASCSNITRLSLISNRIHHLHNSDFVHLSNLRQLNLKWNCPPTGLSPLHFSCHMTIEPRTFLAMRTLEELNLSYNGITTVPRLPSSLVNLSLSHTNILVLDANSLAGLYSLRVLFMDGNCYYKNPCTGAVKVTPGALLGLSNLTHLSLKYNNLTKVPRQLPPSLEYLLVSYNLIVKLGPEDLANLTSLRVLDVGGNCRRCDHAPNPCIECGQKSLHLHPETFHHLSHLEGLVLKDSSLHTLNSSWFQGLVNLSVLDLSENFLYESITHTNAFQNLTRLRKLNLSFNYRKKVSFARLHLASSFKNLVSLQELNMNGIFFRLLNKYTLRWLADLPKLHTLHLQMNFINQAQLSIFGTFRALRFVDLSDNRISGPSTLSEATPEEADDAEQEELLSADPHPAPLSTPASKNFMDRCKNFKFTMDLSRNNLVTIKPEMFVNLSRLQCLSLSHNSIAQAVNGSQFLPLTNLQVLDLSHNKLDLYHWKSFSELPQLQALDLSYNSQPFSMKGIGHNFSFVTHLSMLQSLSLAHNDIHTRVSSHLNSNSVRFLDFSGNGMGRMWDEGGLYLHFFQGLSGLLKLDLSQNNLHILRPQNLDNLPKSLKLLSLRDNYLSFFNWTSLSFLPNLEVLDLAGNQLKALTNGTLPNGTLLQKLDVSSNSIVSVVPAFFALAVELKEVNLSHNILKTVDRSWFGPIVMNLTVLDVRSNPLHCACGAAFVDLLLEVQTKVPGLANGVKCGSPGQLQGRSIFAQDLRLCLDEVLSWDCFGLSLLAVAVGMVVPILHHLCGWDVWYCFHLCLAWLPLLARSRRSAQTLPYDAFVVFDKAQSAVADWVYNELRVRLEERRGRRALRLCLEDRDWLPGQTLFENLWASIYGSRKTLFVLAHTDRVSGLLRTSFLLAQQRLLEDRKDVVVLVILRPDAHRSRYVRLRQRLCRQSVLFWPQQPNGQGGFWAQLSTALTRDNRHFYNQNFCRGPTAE
Outline: (§1)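 HEK293 cells stably expressing mouse TLR9 were transiently transfected with a SEAP reporter for 6 h, then stimulated with ODN at 0.1, 0.3 or 1 μg/mL for 18 h. Reporter expression is given as fold change in NF-κB activity over medium. Representative of two independent experiments.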

[2] = molecular target: T1, Toll-like receptor 9 (Mus musculus); assay: Activation of mouse TLR9 expressed in HEK293 cells assessed as NF-kappaB level at 0.3 ug/mL after 18 hrs by reporter gene assay; format: cell-based; outline: as §1
J774 = assay: Inhibition of 5'-CTATCTGACGTTCTCTGT-3'-activated NF-kappaB activity in mouse J774 cells at 2.5 ug/ml after 1 hr by EMSA; format: cell-based
Outline: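 J774 murine macrophages were grown in DMEM with 10% FBS and antibiotics, plated at 5 × 10^6 cells/well, and co-incubated for 1 h with the agonist ODN (0.5 µg/mL) and test ODN (2.5 µg/mL). Nuclear extracts were prepared and NF-κB binding was analysed by EMSA on native polyacrylamide gels with autoradiography.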

Splenocyte = assay: Immunostimulatory activity in C57BL/6 mouse splenocytes assessed as induction of IL6 secretion at 2 to 10 ug/ml after 24 hrs by sandwich ELISA; format: functional, cell-based
Outline: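 C57BL/6 splenocytes (mice 5–8 weeks) at 5 × 10^6 cells/mL in RPMI complete medium. ODNs dissolved in PBS were added and the cells incubated at 37 °C for 24 h. Supernatant IL-12 or IL-6 was measured by sandwich ELISA. Runs were done two or three times, in duplicate per concentration.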

Mus musculus [3] = assay: Immunostimulatory activity in C57BL/6 mouse assessed as induction of MIP-1alpha level in serum at 2 mg/kg, sc after 2 hrs by Luminex multiplex assay; format: functional, organism-based; set-up: dose 2 mg/kg
Outline: (§2)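 Female C57BL/6 mice, 5–6 weeks old, n = 3, received a single 2 mg/kg subcutaneous ODN injection in the right flank. Blood was taken by retro-orbital bleeding 2 h later. Naive mice served as baseline. Representative of three experiments.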

Mus musculus [4] = assay: Immunostimulatory activity in C57BL/6 mouse assessed as induction of TNFalpha level in serum at 2 mg/kg, sc after 2 hrs by Luminex multiplex assay; format: functional, organism-based; set-up: dose 2 mg/kg; outline: as §2
Mus musculus [5] = assay: Immunostimulatory activity in C57BL/6 mouse assessed as inhibition of 5'-CTATCTGACGTTCTCTGT-3'-induced KC production in serum at 2 mg/kg, sc administered 24 hrs prior to 5'-CTATCTGACGTTCTCTGT-3' challenge measured after 2 hrs by Luminex multiplex assay; format: functional, organism-based; set-up: dose 2 mg/kg
Outline: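 C57BL/6 mice received 2 mg/kg ODN sc in one flank. After 24 h, the TLR9 agonist ODN was given at 0.5 mg/kg sc in the opposite flank. Blood was drawn 2 h later and serum cytokines/chemokines were quantified by Luminex multiplex assay. Percent inhibition was taken against the agonist alone. Representative of three experiments.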

Mus musculus [6] = assay: Immunostimulatory activity in C57BL/6 mouse assessed as inhibition of 5'-CTATCTGACGTTCTCTGT-3'-induced IL12 production in serum at 2 mg/kg, sc administered 24 hrs prior to 5'-CTATCTGACGTTCTCTGT-3' challenge measured after 2 hrs by sandwich ELISA; format: functional; conditions: C57BL/6, sc, route subcutaneous
Outline: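 C57BL/6 mice were pretreated sc in the right flank with 2, 5 or 10 mg/kg ODN. After 24 h, the TLR9 agonist ODN was given at 0.5 mg/kg sc in the left flank. Serum IL-12 was measured by ELISA 2 h later. Representative of two experiments.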

SMILES | Activity [1] | Activity [2] | Activity (J774) | Activity (Splenocyte) | Activity (Mus musculus [3]) | Activity (Mus musculus [4]) | Activity (Mus musculus [5]) | inhibition in vivo at 2 mg/kg (Mus musculus [6]) [%]
CO[C@@H]1[C@H](OP(=O)(S)OC[C@H]2O[C@@H](n3cnc4c(=O)[nH]c(N)nc43)C[C@@H]2OP(=O)(S)OC[C@H]2O[C@@H](n3cc(C)c(=O)[nH]c3=O)C[C@@H]2OP(=O)(S)OC[C@H]2O[C@@H](n3cc(C)c(=O)[nH]c3=O)C[C@@H]2OP(=O)(S)OC[C@H]2O[C@@H](n3ccc(N)nc3=O)C[C@@H]2OP(=O)(S)OC[C@H]2O[C@@H](n3cc(C)c(=O)[nH]c3=O)C[C@@H]2OP(=O)(S)OC[C@H]2O[C@@H](n3ccc(N)nc3=O)C[C@@H]2OP(=O)(S)OC[C@H]2O[C@@H](n3cc(C)c(=O)[nH]c3=O)C[C@@H]2OP(=O)(S)OC[C@H]2O[C@@H](n3cnc4c(=O)[nH]c(N)nc43)C[C@@H]2OP(=O)(S)OC[C@H]2O[C@@H](n3cc(C)c(=O)[nH]c3=O)C[C@@H]2O)[C@@H](COP(=O)(S)O[C@H]2C[C@H](n3cnc4c(N)ncnc43)O[C@@H]2COP(=O)(S)O[C@H]2C[C@H](n3cnc4c(=O)[nH]c(N)nc43)O[C@@H]2COP(=O)(S)O[C@H]2C[C@H](n3cc(C)c(=O)[nH]c3=O)O[C@@H]2COP(=O)(S)O[C@H]2C[C@H](n3ccc(N)nc3=O)O[C@@H]2COP(=O)(S)O[C@H]2C[C@H](n3cc(C)c(=O)[nH]c3=O)O[C@@H]2COP(=O)(S)O[C@H]2C[C@H](n3cnc4c(N)ncnc43)O[C@@H]2COP(=O)(S)O[C@H]2C[C@H](n3cc(C)c(=O)[nH]c3=O)O[C@@H]2COP(=O)(S)O[C@H]2C[C@H](n3ccc(N)nc3=O)O[C@@H]2CO)O[C@H]1n1ccc(N)nc1=O (some centres undefined) | inactive | inactive | Active | Active | inactive | inactive | Active | 50
CO[C@@H]1[C@H](OP(=O)(S)OC[C@H]2O[C@@H](n3cc(C)c(=O)[nH]c3=O)C[C@@H]2OP(=O)(S)OC[C@H]2O[C@@H](n3cc(C)c(=O)[nH]c3=O)C[C@@H]2OP(=O)(S)OC[C@H]2O[C@@H](n3ccc(N)nc3=O)C[C@@H]2OP(=O)(S)OC[C@H]2O[C@@H](n3cc(C)c(=O)[nH]c3=O)C[C@@H]2OP(=O)(S)OC[C@H]2O[C@@H](n3ccc(N)nc3=O)C[C@@H]2OP(=O)(S)OC[C@H]2O[C@@H](n3cc(C)c(=O)[nH]c3=O)C[C@@H]2OP(=O)(S)OC[C@H]2O[C@@H](n3cnc4c(=O)[nH]c(N)nc43)C[C@@H]2OP(=O)(S)OC[C@H]2O[C@@H](n3cc(C)c(=O)[nH]c3=O)C[C@@H]2O)[C@@H](COP(=O)(S)O[C@H]2C[C@H](n3ccc(N)nc3=O)O[C@@H]2COP(=O)(S)O[C@H]2C[C@H](n3cnc4c(N)ncnc43)O[C@@H]2COP(=O)(S)O[C@H]2C[C@H](n3cnc4c(=O)[nH]c(N)nc43)O[C@@H]2COP(=O)(S)O[C@H]2C[C@H](n3cc(C)c(=O)[nH]c3=O)O[C@@H]2COP(=O)(S)O[C@H]2C[C@H](n3ccc(N)nc3=O)O[C@@H]2COP(=O)(S)O[C@H]2C[C@H](n3cc(C)c(=O)[nH]c3=O)O[C@@H]2COP(=O)(S)O[C@H]2C[C@H](n3cnc4c(N)ncnc43)O[C@@H]2COP(=O)(S)O[C@H]2C[C@H](n3cc(C)c(=O)[nH]c3=O)O[C@@H]2COP(=O)(S)O[C@H]2C[C@H](n3ccc(N)nc3=O)O[C@@H]2CO)O[C@H]1n1cnc2c(=O)[nH]c(N)nc21 (some centres undefined) | inactive | inactive | Active | Active | inactive | inactive | Active | 50
Cc1cn([C@@H]2O[C@H](COP(=O)(S)O[C@H]3C[C@H](n4ccc(N)nc4=O)O[C@@H]3COP(=O)(S)O[C@H]3C[C@H](n4cc(C)c(=O)[nH]c4=O)O[C@@H]3COP(=O)(S)O[C@H]3C[C@H](n4ccc(N)nc4=O)O[C@@H]3COP(=O)(S)O[C@H]3C[C@H](n4cc(C)c(=O)[nH]c4=O)O[C@@H]3COP(=O)(S)O[C@H]3C[C@H](n4cc(C)c(=O)[nH]c4=O)O[C@@H]3COP(=O)(S)O[C@H]3C[C@H](n4cnc5c(=O)[nH]c(N)nc54)O[C@@H]3COP(=O)(S)O[C@H]3C[C@H](n4ccc(N)nc4=O)O[C@@H]3COP(=O)(S)O[C@H]3C[C@H](n4cnc5c(N)ncnc54)O[C@@H]3COP(=O)(S)O[C@H]3C[C@H](n4cnc5c(=O)[nH]c(N)nc54)O[C@@H]3COP(=O)(S)O[C@H]3C[C@H](n4cc(C)c(=O)[nH]c4=O)O[C@@H]3COP(=O)(S)O[C@H]3C[C@H](n4ccc(N)nc4=O)O[C@@H]3COP(=O)(S)O[C@H]3C[C@H](n4cc(C)c(=O)[nH]c4=O)O[C@@H]3COP(=O)(S)O[C@H]3C[C@H](n4cnc5c(N)ncnc54)O[C@@H]3COP(=O)(S)O[C@H]3C[C@H](n4cc(C)c(=O)[nH]c4=O)O[C@@H]3COP(=O)(S)O[C@@H]3C[C@@H](n4ccc(N)nc4=O)O[C@H]3CO)[C@@H](OP(=O)(S)OC[C@H]3O[C@@H](n4cnc5c(=O)[nH]c(N)nc54)C[C@@H]3OP(=O)(S)OC[C@H]3O[C@@H](n4cc(C)c(=O)[nH]c4=O)C[C@@H]3O)[C@H]2O)c(=O)[nH]c1=O (some centres undefined) | inactive | inactive | Active | Active | inactive | inactive | Active | 50
